Reference: publication PMC8925131 (Experimental cell research, 2021)

Columns and labels:
[1] = molecular target: T1, Plekha7 (D175K) PH domain (Homo sapiens, UniProt Q6IQ23, D175K); assay: Isothermal titration calorimetry; type: binding; conditions: ITC, diC8-PI, D175K mutant versus wild-type PH domain
T1 sequence (Q6IQ23 164-298 D175K): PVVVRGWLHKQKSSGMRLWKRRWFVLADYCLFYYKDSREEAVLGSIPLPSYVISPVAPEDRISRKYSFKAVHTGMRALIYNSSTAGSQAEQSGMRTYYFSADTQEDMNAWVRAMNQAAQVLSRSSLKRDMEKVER
Procedure, shortened: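 Human Plekha7 PH domain (residues 164–298, D175K mutant alongside wild type) was GST-vector expressed in E. coli BL21. ITC was run at 23 °C: 50 µM PH domain titrated with 0.5–1.0 mM diC8-phosphoinositides (PI(3,4)P2, PI(3,5)P2, PI(4,5)P2, PI(3,4,5)P3) in 30 mM NaCl, 15 mM Tris pH 7.6, 0.2 mM TCEP. Integrated heats were fit to a single-site model for Kd, reported as mean with SD.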

[2] = molecular target: Plekha7-GFP (Pleckstrin homology domain containing, family A member 7, GFP fusion) (human) (UniProt Q6IQ23); assay: FRET or BRET
Plekha7-GFP (Pleckstrin homology domain containing, family A member 7, GFP fusion) (human), sequence (Q6IQ23 whole entry, the tested form may be a part): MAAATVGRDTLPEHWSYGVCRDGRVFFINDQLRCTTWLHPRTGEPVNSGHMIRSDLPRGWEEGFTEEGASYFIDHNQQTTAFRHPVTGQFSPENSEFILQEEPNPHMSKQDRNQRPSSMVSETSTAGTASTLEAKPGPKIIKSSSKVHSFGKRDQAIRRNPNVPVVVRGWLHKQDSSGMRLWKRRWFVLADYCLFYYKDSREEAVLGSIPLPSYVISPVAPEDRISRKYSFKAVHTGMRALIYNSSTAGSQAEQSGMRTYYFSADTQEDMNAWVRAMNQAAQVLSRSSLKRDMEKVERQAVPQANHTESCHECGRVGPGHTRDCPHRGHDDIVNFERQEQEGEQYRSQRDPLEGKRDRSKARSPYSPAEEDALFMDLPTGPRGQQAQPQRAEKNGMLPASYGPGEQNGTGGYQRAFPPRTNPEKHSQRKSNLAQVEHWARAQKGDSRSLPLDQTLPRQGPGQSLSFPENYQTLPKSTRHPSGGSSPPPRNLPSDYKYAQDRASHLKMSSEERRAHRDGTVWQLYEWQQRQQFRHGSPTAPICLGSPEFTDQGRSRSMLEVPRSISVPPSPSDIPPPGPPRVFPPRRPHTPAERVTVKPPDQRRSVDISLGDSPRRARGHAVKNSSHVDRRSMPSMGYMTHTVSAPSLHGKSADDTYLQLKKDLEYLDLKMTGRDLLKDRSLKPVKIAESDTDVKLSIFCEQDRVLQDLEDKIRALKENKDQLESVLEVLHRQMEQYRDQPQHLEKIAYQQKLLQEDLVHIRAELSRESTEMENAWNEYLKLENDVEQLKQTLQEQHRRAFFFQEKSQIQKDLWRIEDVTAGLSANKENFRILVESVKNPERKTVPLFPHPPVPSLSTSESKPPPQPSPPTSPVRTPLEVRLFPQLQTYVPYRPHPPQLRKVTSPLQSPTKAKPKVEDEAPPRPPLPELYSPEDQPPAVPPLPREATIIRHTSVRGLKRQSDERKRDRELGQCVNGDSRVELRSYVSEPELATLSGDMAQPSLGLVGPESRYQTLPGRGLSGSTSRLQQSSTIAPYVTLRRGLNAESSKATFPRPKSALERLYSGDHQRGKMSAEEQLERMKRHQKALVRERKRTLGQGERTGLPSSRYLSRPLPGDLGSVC

[3] = test system: mutant KRas CRC cells; assay: Growth of mutant KRas CRC cells; type: cell-based; conditions: mutant KRas CRC cells (Figure S12C)
[4] = test system: wild type KRas CRC cells; assay: Growth of wild type KRas CRC cells; type: cell-based; conditions: wild type KRas CRC cells (Figure S12C)
[5] = test system: mutant BRaf CRC cells; assay: Growth of mutant BRaf CRC cells; type: cell-based; conditions: mutant BRaf CRC cells (Figure S12C)

CCCCCCCC(=O)OC[C@H](COP(=O)(O)O[C@H]1[C@H](O)[C@@H](O)[C@H](OP(=O)(O)O)[C@@H](OP(=O)(O)O)[C@H]1O)OC(=O)CCCCCCC [PI(3,4)P2]
increase in affinity for Plekha7 (D175K) compared with the wild-type protein [1]: 10 fold

wild-type KRas-RFP (from UniProt P01116 1-189) (natural protein)
average fluorescence lifetime of Plekha7-GFP [2]: 1.9 ns

CC1(C)Oc2ccc(-c3csc(Cn4nc(CCO)c5ccccc5c4=O)n3)cc2O1 [PHT-7704, 2-((4-(2,2-dimethylbenzo[d][1,3]dioxol-5-yl)thiazol-2-yl)methyl)-4-(2-hydroxyethyl)phthalazin-1(2H)-one]
inhibition of mutant KRas CRC cell growth [3]: selective inhibition
effect on growth of wild type KRas CRC cells [4]: without affecting the growth
inhibition of growth of mutant BRaf CRC cells [5]: inhibited the growth

CCCCCCCC(=O)OC[C@H](COP(=O)(O)O[C@@H]1[C@H](O)[C@H](O)[C@@H](OP(=O)(O)O)[C@H](OP(=O)(O)O)[C@H]1O)OC(=O)CCCCCCC [PI(4,5)P2]
change of affinity for Plekha7 (D175K) compared with wild-type [1]: did not change

CCCCCCCCCCCCCCCCCCOC[C@H](COP(=O)(O)OC1C(O)[C@@H](O)C(O)C[C@H]1O)OC (stereo partly drawn) [DPIEL]
inhibition of mutant KRas CRC cell growth [3]: selective inhibition
effect on growth of wild type KRas CRC cells [4]: without affecting the growth

CCCCCCCC(=O)OC[C@H](COP(=O)(O)O[C@H]1[C@H](O)[C@@H](OP(=O)(O)O)[C@H](OP(=O)(O)O)[C@@H](OP(=O)(O)O)[C@H]1O)OC(=O)CCCCCCC [PI(3,4,5)P3]
increase in affinity for Plekha7 (D175K) compared with the wild-type protein [1]: 10 fold
